The RNAGym collection of RNA variant scans (doi:10.1126/science.aae0568)
Variants at the floor of the assay were thinned out.

B1: tRNA (parent)
chain: GUUCCGUUGGCGUAAUGGUAACGCGUCUCCCUCCUAAGGAGAAGACUGCGGGUUCGAGUCCCGUACGGAACG

Variants of: B1
Experiment: yeast fitness relative to wild type (ratio to wild type); higher = fitter; tRNA-Arg(CCU), competitive growth, 37 C, YPD
Outline: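 For this measurement, the tRNA-Arg(CCU) gene was varied by chemical synthesis at a 3% per-site mutation rate across 69 sites, and each variant was placed at the native genomic locus in Saccharomyces cerevisiae. The pooled strains went through a 24-hour competition in YPD at 37°C in six parallel replicates, with amplicons from start and end populations read by 100-nucleotide paired-end sequencing. Darwinian fitness relative to wild type followed from the change in each genotype's frequency. Genotypes needed ≥ 100 starting reads, and estimates < 0.5 were set to 0.5.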

Row | Variant | yeast fitness
1 | A37U A40C G58A | 0.591
2 | A36U C61G | 0.698
3 | A37G G51A | 0.704
4 | A37U G44A A69C | ≤ 0.5
5 | A37G U64A | 0.61
6 | A37U C60G | 0.516
7 | A37U C60U | 0.519
8 | A37G A57C | 0.545
9 | A37G A43U | 0.631
10 | A37G A43C | 0.89
11 | A36U C55G | ≤ 0.5
12 | A37C G39C C55U C61A | 0.532
13 | A37C C49U C60G | ≤ 0.5
14 | A36U U59C C62G | ≤ 0.5
15 | A37C A42U C49A A65U | 0.609
16 | A37U G51A C66G | ≤ 0.5
17 | A37G G41A | 0.805
18 | A37U U54G | ≤ 0.5
19 | A37G C49A | 0.546
20 | A37G C49G | 0.788
21 | A36U G51A G58C U59A | ≤ 0.5
22 | A37U C55A C60U | ≤ 0.5
23 | A37C G39C C49U | ≤ 0.5
24 | A37C G38A | 0.636

Row | Variant | yeast fitness
25 | A37U C55U C61G A65U A70U | ≤ 0.5
26 | A37G A45U U59A | ≤ 0.5
27 | G38A C55U A57G | ≤ 0.5
28 | A36U G44A A70G | ≤ 0.5
29 | A37U C62U | 0.859
30 | A37C G68A | 0.729
31 | A37C G68U | 0.761
32 | A37U A40U U64C G67A | ≤ 0.5
33 | A37C A65G G68U | 0.801
34 | A37G C55G C66G | ≤ 0.5
35 | A37U G58A G68A | 0.588
36 | A37U G48C U59C | 0.533
37 | A37C U47C | 0.81
38 | A36U G52A G63C | 0.558
39 | A36U G38A A40G | ≤ 0.5
40 | A37G G48A G50A U59G | 0.66
41 | A36U G39A A42C G50U G63A | 0.535
42 | A37C G41A C49U C60G | ≤ 0.5
43 | A37C U47G C62G G68A | 0.549
44 | A37U U47C U53G A69U | ≤ 0.5
45 | A36U U53G A69U | ≤ 0.5
46 | A37G C46U C55U | ≤ 0.5
47 | A37C A43G | 0.988
48 | A37C A43C | 0.931

Row | Variant | yeast fitness
49 | A37C A43U | 0.992
50 | G38A A57G | 0.854
51 | A37C C46G C62G | 0.654
52 | A37C C55G G68C | 0.556
53 | A37U C61U A70G | 0.572
54 | A37U C49U U64A | ≤ 0.5
55 | A37U G51A C55U | ≤ 0.5
56 | A37G A45C C61U | 0.579
57 | A37G A45C C61G | ≤ 0.5
58 | G38A A42C A45C C62A | ≤ 0.5
59 | A37C C55G G56A A69C | ≤ 0.5
60 | A37U A42C C55U A69U | ≤ 0.5
61 | A37U G51A | 0.57
62 | A36U G48C C55G | ≤ 0.5
63 | A37G A43G C55A G56A | 0.6
64 | A37U G44A U54A C62G C66G A69G | ≤ 0.5
65 | G38A A40G C66A | 0.597
66 | A37G G50C | 0.693
67 | A37U U47G A57C | ≤ 0.5
68 | A37U C62U C66G | ≤ 0.5
69 | A37G C60G G68A | ≤ 0.5
70 | A37U A42U C66A A69C | 0.572
71 | A37G A45G G48A | 0.557
72 | A37U A45C G52C | ≤ 0.5

Row | Variant | yeast fitness
73 | A37U C46U | 0.821
74 | A36U G56C A69U | 0.669
75 | A37U G56C A57U | ≤ 0.5
76 | A37C G44C G52C U59C C66U | 0.574
77 | A37C C49U U54G | ≤ 0.5
78 | A37G C55A G58C G68C | ≤ 0.5
79 | G38A A43G A57C | ≤ 0.5
80 | A37U G50C G67A | ≤ 0.5
81 | A37G A40U C49A A57U | ≤ 0.5
82 | A37U G44A C49U A57C C61G | ≤ 0.5
83 | A36U G41C A45U C49U C60U | ≤ 0.5
84 | A36U G52A C60A | ≤ 0.5
85 | A36U G52A C60G | ≤ 0.5
86 | G38A C46U A69U | 0.686
87 | G38A A40C G56A C60U C61G G67U | ≤ 0.5
88 | A37U G51A U53G U54C | ≤ 0.5
89 | A37G C55A | ≤ 0.5
90 | G38A A40U G50C C60G | ≤ 0.5
91 | A37C A42C | 0.922
92 | A37G G38A | 0.725
93 | G38A A65U | 0.739
94 | A37C | 0.913
95 | A37U | 0.722
96 | A37G | 0.734

Row | Variant | yeast fitness
97 | A37C G63C | 0.663
98 | A37C G63A | 0.612
99 | A37U G44A | 0.602
100 | A37U G44C | 0.784
101 | A37G C62G | 0.676
102 | A37U G50A | 0.804
103 | A37U G48C G68U | 0.57
104 | A37C G38A C55A A65C | ≤ 0.5
105 | A37C G41C A45G | ≤ 0.5
106 | A37C G41A | 1.01
107 | A37G A42C C55G G68C | ≤ 0.5
108 | A37G A43G A69U | 0.802
109 | G38A C62A C66G | 0.804
110 | A37U G44A G67U A70G | ≤ 0.5
111 | A37C A45G | 0.818
112 | A37C C49G | 0.729
113 | A37G A42C A65C A69C | 0.616
114 | A37C G38A G63A | 0.549
115 | G38A A40U G50C C60G A65U | ≤ 0.5
116 | A37C G44A | 0.776
117 | A37C U64G | 0.684
118 | A37C C46U A65C G67C | ≤ 0.5
119 | A37G G44C A57U G63C | ≤ 0.5
120 | A37C U53A | 0.632

Row | Variant | yeast fitness
121 | A37U U53G A65U | ≤ 0.5
122 | A36U C49G U54A A57C G68A | ≤ 0.5
123 | G38A A42C A45U G52A | ≤ 0.5
124 | A37U U53A G58C | ≤ 0.5
125 | A37C A40G G52C U59C A65U C66U | ≤ 0.5
126 | A37C G38C U54C C61U | 0.678
127 | A37C C49U G51A | ≤ 0.5
128 | A36U U47A | 0.697
129 | A37G G41C A43U | ≤ 0.5
130 | A37G G44C A57U G67U A69C | ≤ 0.5
131 | A37G A40C C61G A69U | ≤ 0.5
132 | A37U A42G A45U C66U | ≤ 0.5
133 | A37U C49A G52A C55U G56A | 0.529
134 | A37U C46G C55A U59C C61A C62U | 0.524
135 | A36U G39C C61U | ≤ 0.5
136 | A37G G39A A69U | 0.589
137 | A37C A40U G52C A69G | ≤ 0.5
138 | A37U U53G | 0.538
139 | A37C G56A | 0.829
140 | A37U U64C | 0.77
141 | A37C A45G C49G | 0.578
142 | A37G C46U | 0.722
143 | A37G C66U | 0.828
144 | A37G C66G | 0.692

Row | Variant | yeast fitness
145 | A37C A40G | 0.716
146 | A37U A65U C66G | ≤ 0.5
147 | A37U U47C U53G C62U | ≤ 0.5
148 | A37G A70G | 0.832
149 | A37U A43U A57U C66A | ≤ 0.5
150 | A37U U47C G51C G63C | 0.507
151 | A37G U53A | ≤ 0.5
152 | A37C C49U C55U G63A G67C | ≤ 0.5
153 | A37C C55U | 0.769
154 | A37C C55A | 0.599
155 | A37C C60G C66G A70G | ≤ 0.5
156 | A37U C46G U54C C61A | 0.543
157 | A36U G67A | 0.63
158 | A36U G67C | 0.602
159 | A37C C66G | 0.586
160 | A37C C66U | 0.75
161 | A37C C62U A70U | ≤ 0.5
162 | A37U A42G A45U | 0.592
163 | A37C G56A A69U | 0.647
164 | A37C U54C | 0.799
165 | A37C G51A G67A | 0.584
166 | A36U C55U A65C | ≤ 0.5
167 | A37G A40U G58C | 0.729
